Measured values from ChEMBL document CHEMBL1133014, “Design, synthesis, and SAR of novel carbapenem antibiotics with high stability to Xanthomonas maltophilia oxyiminocephalosporinase type II” (2000).
≈ marks a conversion by molar mass, not a printed value.

Assays:
Format in all cases: functional
[1] = test system: Stenotrophomonas maltophilia; assay: Minimum protective concentration against beta-lactamase of Xanthomonas maltophilia GN 12873 (CXase-I)
Summary of the method: (§1)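 Minimum protective concentration taken as the lowest β-lactam concentration protecting a chromogenic indicator from β-lactamase hydrolysis within 1.0 h under standard conditions. Hydrolysis was read as a distinct red color. Compound stability without enzyme was checked at 37 °C in phosphate buffer, pH 6.5.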

Pseudomonas aeruginosa [2] = assay: In vitro antimicrobial activity against Pseudomonas aeruginosa 1101-75 was determined
Summary of the method: (§2)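 MIC by agar dilution: organisms applied onto antibiotic-containing agar plates with a Steers-type replicator. MIC taken as the lowest concentration preventing visible growth, averaged from duplicate determinations (± standard error).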

Staphylococcus aureus [3] = assay: In vitro antimicrobial activity against Staphylococcus aureus FDA 209P was determined; summary of the method: as §2
[4] = test system: Stenotrophomonas maltophilia; assay: Minimum protective concentration against beta-lactamase of Xanthomonas maltophilia GN 12873 (CXase-II); summary of the method: as §1
Escherichia coli = assay: In vitro antimicrobial activity against Escherichia coli ATCC 39188 was determined; summary of the method: as §2
Staphylococcus aureus [5] = assay: Minimum protective concentration against beta-lactamase of Staphylococcus aureus 95; summary of the method: as §1
[6] = In vitro antimicrobial activity against Xanthomonas maltophilia GN 12873 in combination (1:1 w/w) with imipenem; details: Stenotrophomonas maltophilia; summary of the method: as §2
Klebsiella pneumoniae = assay: In vitro antimicrobial activity against Klebsiella pneumoniae NCTC 418 was determined; summary of the method: as §2
[7] = In vitro antimicrobial activity against Xanthomonas maltophilia GN 12873 was determined; details: Stenotrophomonas maltophilia; summary of the method: as §2
Pseudomonas aeruginosa [8] = assay: Minimum protective concentration against beta-lactamase of Pseudomonas aeruginosa 18S-H; summary of the method: as §1
Staphylococcus aureus [9] = assay: In vitro antimicrobial activity against Staphylococcus aureus 95 (methicillin-resistant strain) was determined
Summary of the method: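 Agar dilution MIC: organisms were deposited onto medicated agar plates with a Steers-type replicator. MIC was read as the lowest antibiotic concentration preventing visible growth. Values are averages of duplicate determinations with standard error.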

Pseudomonas aeruginosa [10] = assay: In vitro antimicrobial activity against Pseudomonas aeruginosa 18S-H was determined; summary of the method: as §2

SMILES: CC(=O)OCCC1=C(C(=O)O)N2C(=O)[C@@H](NC(=O)Cc3ccccc3)[C@H]2C1 (racemic)
- MPC [1]: 27.5 µg/mL
- MIC (Pseudomonas aeruginosa [2]): 2.87 µg/mL (≈ 7.71 µM)
- MIC (Staphylococcus aureus [3]): 0.05 µg/mL (≈ 0.134 µM)
- MPC [4]: 47.8 µg/mL
- MIC (Escherichia coli): 0.69 µg/mL (≈ 1.85 µM)
- MPC (Staphylococcus aureus [5]): 6.12 µg/mL
- MIC [6]: 0.39 µg/mL
- MIC (Klebsiella pneumoniae): 1.08 µg/mL (≈ 2.9 µM)
- MIC [7]: 4.12 µg/mL (≈ 11.1 µM)
- MPC (Pseudomonas aeruginosa [8]): 5.87 µg/mL
- MIC (Staphylococcus aureus [9]): 14.9 µg/mL (≈ 40.1 µM)
- MIC (Pseudomonas aeruginosa [10]): 17.2 µg/mL (≈ 46.2 µM)

SMILES: COC(=O)CC1=C(C(=O)O)N2C(=O)[C@@H](NC(=O)Cc3ccccc3)[C@H]2C1 (racemic)
- MPC [1]: 30.4 µg/mL
- MIC (Pseudomonas aeruginosa [2]): 1.8 µg/mL (≈ 5.02 µM)
- MIC (Staphylococcus aureus [3]): 0.04 µg/mL (≈ 0.112 µM)
- MPC [4]: 35 µg/mL
- MIC (Escherichia coli): 0.67 µg/mL (≈ 1.87 µM)
- MPC (Staphylococcus aureus [5]): 6.87 µg/mL
- MIC [6]: 0.98 µg/mL
- MIC (Klebsiella pneumoniae): 0.77 µg/mL (≈ 2.15 µM)
- MIC [7]: 5.97 µg/mL (≈ 16.7 µM)
- MPC (Pseudomonas aeruginosa [8]): 8.74 µg/mL
- MIC (Staphylococcus aureus [9]): 18.5 µg/mL (≈ 51.7 µM)
- MIC (Pseudomonas aeruginosa [10]): 21.3 µg/mL (≈ 59.4 µM)

SMILES: COC(=O)C1=C(C(=O)O)N2C(=O)[C@@H](NC(=O)Cc3ccccc3)[C@H]2C1 (racemic)
- MPC [1]: 14.6 µg/mL
- MIC (Pseudomonas aeruginosa [2]): 0.89 µg/mL (≈ 2.58 µM)
- MIC (Staphylococcus aureus [3]): 0.01 µg/mL (≈ 0.029 µM)
- MPC [4]: 16.7 µg/mL
- MIC (Escherichia coli): 0.2 µg/mL (≈ 0.581 µM)
- MPC (Staphylococcus aureus [5]): 0.98 µg/mL
- MIC [6]: 2.01 µg/mL
- MIC (Klebsiella pneumoniae): 0.15 µg/mL (≈ 0.436 µM)
- MIC [7]: 12.1 µg/mL (≈ 35.2 µM)
- MPC (Pseudomonas aeruginosa [8]): 1.02 µg/mL
- MIC (Staphylococcus aureus [9]): 8.3 µg/mL (≈ 24.1 µM)
- MIC (Pseudomonas aeruginosa [10]): 12.1 µg/mL (≈ 35.1 µM)

SMILES: O=C(Cc1ccccc1)N[C@@H]1C(=O)N2C(C(=O)O)=C(C(=O)O)C[C@H]12 (racemic)
- MPC [1]: 25.5 µg/mL
- MIC (Pseudomonas aeruginosa [2]): 5.63 µg/mL (≈ 17 µM)
- MIC (Staphylococcus aureus [3]): 0.03 µg/mL (≈ 0.0908 µM)
- MPC [4]: 29.4 µg/mL
- MIC (Escherichia coli): 0.48 µg/mL (≈ 1.45 µM)
- MPC (Staphylococcus aureus [5]): 2.2 µg/mL
- MIC [6]: 1.58 µg/mL
- MIC (Klebsiella pneumoniae): 0.56 µg/mL (≈ 1.7 µM)
- MIC [7]: 9.61 µg/mL (≈ 29.1 µM)
- MPC (Pseudomonas aeruginosa [8]): 2.38 µg/mL
- MIC (Staphylococcus aureus [9]): 13.9 µg/mL (≈ 42 µM)
- MIC (Pseudomonas aeruginosa [10]): 28.2 µg/mL (≈ 85.3 µM)

SMILES: CC1(C)S[C@@H]2[C@H](NC(=O)Cc3ccccc3)C(=O)N2[C@H]1C(=O)O [PENICILLIN G]
- MPC [1]: 23.6 µg/mL
- MIC (Pseudomonas aeruginosa [2]): > 128 µg/mL
- MIC (Staphylococcus aureus [3]): 0.51 µg/mL (≈ 1.53 µM)
- MPC [4]: 28.8 µg/mL
- MIC (Escherichia coli): 2.87 µg/mL (≈ 8.58 µM)
- MPC (Staphylococcus aureus [5]): 1.85 µg/mL
- MIC (Klebsiella pneumoniae): > 128 µg/mL
- MIC [7]: > 128 µg/mL
- MPC (Pseudomonas aeruginosa [8]): 1.03 µg/mL
- MIC (Staphylococcus aureus [9]): > 128 µg/mL
- MIC (Pseudomonas aeruginosa [10]): > 128 µg/mL

SMILES: O=C(Cc1ccccc1)N[C@@H]1C(=O)N2C(C(=O)O)=CC[C@H]12 (racemic)
- MPC [1]: 30 µg/mL
- MIC (Pseudomonas aeruginosa [2]): 8.91 µg/mL (≈ 31.1 µM)
- MIC (Staphylococcus aureus [3]): 0.12 µg/mL (≈ 0.419 µM)
- MPC [4]: 33.6 µg/mL
- MIC (Escherichia coli): 0.98 µg/mL (≈ 3.42 µM)
- MPC (Staphylococcus aureus [5]): 3.45 µg/mL
- MIC [6]: 2.15 µg/mL
- MIC (Klebsiella pneumoniae): 1.92 µg/mL (≈ 6.71 µM)
- MIC [7]: 10.3 µg/mL (≈ 35.9 µM)
- MPC (Pseudomonas aeruginosa [8]): 4.21 µg/mL
- MIC (Staphylococcus aureus [9]): 30.7 µg/mL (≈ 107 µM)
- MIC (Pseudomonas aeruginosa [10]): 31.6 µg/mL (≈ 110 µM)

SMILES: O=C(Cc1ccccc1)N[C@@H]1C(=O)N2C(C(=O)O)=C(CCO)C[C@H]12 (racemic)
- MPC [1]: 36.7 µg/mL
- MIC (Pseudomonas aeruginosa [2]): 3.51 µg/mL (≈ 10.6 µM)
- MIC (Staphylococcus aureus [3]): 0.07 µg/mL (≈ 0.212 µM)
- MPC [4]: 42.1 µg/mL
- MIC (Escherichia coli): 0.75 µg/mL (≈ 2.27 µM)
- MPC (Staphylococcus aureus [5]): 7.18 µg/mL
- MIC [6]: 0.77 µg/mL
- MIC (Klebsiella pneumoniae): 0.88 µg/mL (≈ 2.66 µM)
- MIC [7]: 6.73 µg/mL (≈ 20.4 µM)
- MPC (Pseudomonas aeruginosa [8]): 6.98 µg/mL
- MIC (Staphylococcus aureus [9]): 19.2 µg/mL (≈ 58.2 µM)
- MIC (Pseudomonas aeruginosa [10]): 22.6 µg/mL (≈ 68.5 µM)

SMILES: C[C@@H](O)[C@H]1C(=O)N2C(C(=O)O)=C(SCCNC=N)C[C@H]12.O [IMIPENEM]
- MPC [1]: 46.8 µg/mL
- MIC (Pseudomonas aeruginosa [2]): 4.71 µg/mL
- MIC (Staphylococcus aureus [3]): 0.02 µg/mL
- MPC [4]: 0.87 µg/mL
- MIC (Escherichia coli): 0.35 µg/mL
- MPC (Staphylococcus aureus [5]): 30.12 µg/mL
- MIC (Klebsiella pneumoniae): 0.4 µg/mL
- MIC [7]: > 128 µg/mL
- MPC (Pseudomonas aeruginosa [8]): 35.61 µg/mL
- MIC (Staphylococcus aureus [9]): 15.7 µg/mL
- MIC (Pseudomonas aeruginosa [10]): 35.6 µg/mL
